The target of experiment [1] is T1, Steroid 17-alpha-hydroxylase/17,20 lyase (Homo sapiens, UniProt P05093).
T1 sequence (P05093 whole entry): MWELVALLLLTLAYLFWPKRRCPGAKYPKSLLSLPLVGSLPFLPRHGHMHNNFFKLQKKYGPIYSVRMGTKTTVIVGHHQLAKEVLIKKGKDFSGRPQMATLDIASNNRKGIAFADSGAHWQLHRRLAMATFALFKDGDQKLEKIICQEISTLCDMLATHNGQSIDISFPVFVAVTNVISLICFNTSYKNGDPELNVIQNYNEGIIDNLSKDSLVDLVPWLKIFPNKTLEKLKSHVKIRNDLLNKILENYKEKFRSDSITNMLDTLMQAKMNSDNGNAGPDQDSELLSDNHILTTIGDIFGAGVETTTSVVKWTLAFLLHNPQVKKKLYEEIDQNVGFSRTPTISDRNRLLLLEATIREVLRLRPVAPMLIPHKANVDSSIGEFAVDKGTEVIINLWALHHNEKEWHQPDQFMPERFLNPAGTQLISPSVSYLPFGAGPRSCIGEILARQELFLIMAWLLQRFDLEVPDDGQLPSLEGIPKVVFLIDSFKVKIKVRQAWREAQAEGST
The experiment is described as follows: In vitro cytochrome P450 17A1 inhibition was assayed using the rapid acetic acid releasing assay (AARA), utilizing intact P450c17-expressing Escherichia coli or P450c17-LNCaP cells as the enzyme source. The method, boiled down:
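Enzyme source was intact E. coli expressing P450c17 or P450c17-LNCaP cells. Substrate was [21-3H]-17α-hydroxypregnenolone, and CYP17 activity was read as tritiated acetic acid released by C-21 side-chain cleavage. Each compound was tested at five or more concentrations, in triplicate. IC50 was taken directly from plots of % inhibition versus concentration and reported as the mean of triplicate experiments.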

In experiment [2] the target is T1, Steroid 17-alpha-hydroxylase/17,20 lyase. The experiment is described as follows: In vitro Cytochrome P450 17A1 inhibition in rapid acetic acid releasing assay (AARA) using intact P450c17-expressing Escherichia coli or P450c17-LNCaP cells as the enzyme source at 1 mM. The method, boiled down:
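Acetic acid releasing assay using intact P450c17-expressing E. coli or P450c17-LNCaP cells with [21-3H]-17α-hydroxypregnenolone as substrate. Activity was read as tritiated acetic acid formed from C-21 side-chain cleavage. Percent inhibition was recorded at a single inhibitor concentration of 1 mM.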

Experiment [3] shares this target.

For 29 molecules, IC50, inhibition and Ki results are on record in ChEMBL document CHEMBL1145784, “Three dimensional pharmacophore modeling of human CYP17 inhibitors. Potential agents for prostate cancer therapy” (J Med Chem, 2003).

Molecules are shown by their SMILES.

As usually defined, the IC50 is the point on the concentration scale where inhibition reaches its midpoint. Lower therefore signals greater potency in that assay. The molecule `C/C(=N/O)C1=CC=C2[C@@H]3CCC4=CC(=O)CC[C@]4(C)[C@H]3CC[C@]12C` yielded an IC50 in experiment [1] of 1700 nM.
Same read-out and setting: the result for `C/C(=N/O)[C@@]1(O)CC[C@H]2[C@@H]3CC=C4C[C@@H](O)CC[C@]4(C)[C@H]3CC[C@@]21C` reads 12000 nM; that for `C[C@]12CC[C@@H](O)CC1=CC[C@@H]1[C@@H]2CC[C@]2(C)C(=C/C=N/O)CC[C@@H]12`, 320 nM.
In experiment [1], `C[C@]12CC[C@H](O)CC1=CCC1C2CC[C@@]2(C)C1CC[C@H]2c1ccncn1` (some centres undefined) returned an IC50 of 225 nM.
Still for that read-out and setting: the same measure for `C[C@]12CCC3C(CC=C4C[C@@H](O)CC[C@@]43C)C1C/C(=N\O)C2` (some centres undefined): 628 nM; for `C[C@]12CC[C@H](O)CC1=CCC1C2CC[C@]2(C)C(n3nccn3)=CCC12` (some centres undefined): 3700 nM.
In the case of `C[C@]12CCC(=O)C=C1CCC1C2CC[C@]2(C)C(n3cncn3)=CCC12` (some centres undefined), inhibition in experiment [1] was half-maximal at 1200 nM (IC50). This IC50 lies about 3.1-fold lower than the previous one.
The same measure, in the same setting: the result for `C[C@]12CC[C@H](O)CC1=CCC1C2CC[C@]2(C)C(n3cnnn3)=CCC12` (some centres undefined) reads 2600 nM; that for `C[C@]12CCC(=O)C=C1CCC1C2CC[C@]2(C)C(n3ccnc3)=CCC12` (some centres undefined), 150 nM; that for `C[C@]12CC[C@H](O)CC1=CCC1C2CC[C@]2(C)C(n3cncn3)=CCC12` (some centres undefined), 800 nM.
The molecule `CC(=O)O[C@H]1CCC2C3C=CC4=CC(=O)C=C[C@]4(C)C3CC[C@@]21C` (some centres undefined) came in with an IC50 in experiment [1] of 660 nM.
On the same count and under the same terms, the same measure for `C=C1C[C@@]2(C)C(=CC1=O)CCC1C2CC[C@@]2(C)C1CC[C@]2(C)OC(C)=O` (some centres undefined): 562 nM; for `C[C@]12CC[C@H](O)CC1=CCC1C2CC[C@]2(C)C(c3cncnc3)=CCC12` (some centres undefined): 500 nM.
Still for that read-out and setting: the result for `C[C@]12CCC3C(CC=C4C[C@@H](O)CC[C@@]43C)C1CCC2C/C=N/O` (some centres undefined) reads 450 nM; that for `C[C@]12CCC(=O)C=C1CCC1C2CC[C@]2(C)C(n3cnc4ccccc43)=CCC12` (some centres undefined), 915 nM.
Usually inhibition stands for the percentage by which the read-out fell short of the control. Low readings indicate a response near the control, high ones a response far below the control. With `CS(=O)(=O)Nc1cc(Cc2cc(NS(C)(=O)=O)cc(C(F)(F)F)c2)cc(C(F)(F)F)c1`, the inhibition at 1000 µM in experiment [2] is approximately 25%.
The molecule `C[C@]12CCC(=O)C=C1CCC1C2CC[C@]2(C)C(n3ccnn3)=CCC12` (some centres undefined) gave an IC50 in experiment [1] of 387 nM.
Still for that read-out and setting: the result for `C[C@]12CC[C@H](O)CC1=CCC1C2CC[C@]2(C)C(=N/N)/C(=N/O)CC12` (some centres undefined) reads 5900 nM; that for `C[C@]12CC[C@H](O)CC1=CCC1C2CC[C@]2(C)C(n3ccnn3)=CCC12` (some centres undefined), 377 nM; that for `C[C@]12CCC(=O)C=C1CCC1C2CC[C@]2(C)C(c3ccno3)=CCC12` (some centres undefined), 1000 nM.
On the same count and under the same terms, the same measure for `CC(CCC(=O)OC1CC2CC=CC1C2)[C@H]1CCC2C3CC=C4C[C@@H](O)CC[C@]4(C)C3CCC21` (some centres undefined): 617 nM; for `C[C@]12CC[C@H](O)CC1=CCC1C2CC[C@]2(C)C(n3ncnn3)=CCC12` (some centres undefined): 1400 nM.
Still for that read-out and setting: the result for `C[C@]12CC[C@H](O)CC1=CC[C@@H]1[C@@H]2CC[C@]2(C)C(c3cccnc3)=CC[C@@H]12` [ABIRATERONE] reads 800 nM.
In general, Ki refers to the equilibrium dissociation constant of an inhibitor or competing ligand from its target. The low end stands for higher affinity, the high end for lower affinity. With `c1ccc(-c2ccc(C(c3ccccc3)n3ccnc3)cc2)cc1` (centres undefined) [BIFONAZOLE], in experiment [3], the Ki came to 56.5 nM.
On the same count and under the same terms, the same measure for `Clc1ccc(COC(Cn2ccnc2)c2ccc(Cl)cc2Cl)cc1` (centres undefined) [ECONAZOLE]: 325 nM; for `Clc1ccc(COC(Cn2ccnc2)c2ccc(Cl)cc2Cl)c(Cl)c1` (centres undefined) [MICONAZOLE]: 243 nM.
`C[C@]12CC[C@H](O)CC1=CCC1C2CC[C@]2(C)/C(=N/NC(N)=O)CCC12` (some centres undefined) [NRB 03731]: in experiment [1], the IC50 was 178 nM.
On the same count and under the same terms, the result for `CCC(=O)O[C@H]1CC[C@H]2[C@@H]3CCC4=CC(=O)CC[C@]4(C)[C@H]3CC[C@]12C` [TESTOSTERONE PROPIONATE] reads 56 nM.
Molecule `Clc1ccc(C(Cn2ccnc2)OCc2ccsc2Cl)c(Cl)c1` (centres undefined) [TIOCONAZOLE] came in with a Ki in experiment [3] of 505 nM.
